One data set concerns Vero. Kind of data set: Cytotoxicity against african green monkey Vero cells assessed as reduction in cell viability after 4 days by green fluorescent protein detection method. The class given is cell-based. The settings on record: chlorocebus sabaeus, 96 h. An outline of the steps:
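GFP-expressing Vero cells (stably transfected with pEGFP-N1) seeded at 3.3 × 10⁴ cells/mL onto compounds prediluted in 0.5% DMSO; 4 days at 37 °C, 5% CO₂. Fluorescence read at ex 485/em 535 nm, day-0 background subtracted. IC50 from dose-response curves over 6 concentrations (3-fold serial dilutions). Ellipticine positive control, 0.5% DMSO negative control.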

Data set [1] in a line: (§1) Cytotoxicity against human HuCCa1 cells assessed as reduction in cell viability after 48 hrs by MTT assay. The following applies: HuCC-A1, 48 h. The class given is functional, cell-based. An outline of the steps:
(§2)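 Adherent cells plated at 10,000–20,000 cells/well and allowed 24 h at 37 °C (5% CO₂) before an equal volume of medium with serially diluted compound was added. Etoposide and/or doxorubicin were positive controls and DMSO the negative control. After a further 48 h, surviving cells were measured by MTT. IC50 is the concentration giving 50% growth inhibition relative to the DMSO control.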
Background: Tetrazolium dyes change colour on reduction, which living cells bring about.

The test system of data set [2] is HepG2. As to the kind of experiment: Cytotoxicity against human HepG2 cells assessed as reduction in cell viability after 48 hrs by MTT assay. Format: functional, cell-based. The settings on record: for IC50: HepG2, 48 h. A digest of the protocol: as §2
Another data set has as its system A549. As to the kind of experiment: Cytotoxicity against human A549 cells assessed as reduction in cell viability after 48 hrs by MTT assay. Format: functional, cell-based. The following applies: for IC50: A549, 48 h. A digest of the protocol: as §2
A short description of data set [3]: (§3) Cytotoxicity against human MOLT3 cells assessed as reduction in cell viability after 48 hrs by XTT assay. The following applies: MOLT-3, 48 h. Format: functional, cell-based. An outline of the steps:
(§4)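 Suspension cells plated at 10,000–20,000 cells/well and pre-incubated 24 h at 37 °C, 5% CO₂. Serial compound dilutions were added in an equal volume of medium, with etoposide and/or doxorubicin as positive controls and DMSO as negative control, then incubated 48 h more. Viable cells were read by XTT. IC50 is taken as 50% growth inhibition versus the DMSO control.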

The subject of another data set is Plasmodium falciparum. As to the kind of experiment: Antimalarial activity against multidrug-resistant Plasmodium falciparum K1 after 24 hrs by [3H]hypoxanthine incorporation assay. Format: functional, organism-based. A digest of the protocol:
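P. falciparum K1 kept in RPMI 1640 with 20 mM HEPES, NaHCO₃, 10% human serum and 3% erythrocytes at 37 °C under 3% CO₂, passaged daily. Early ring-stage parasites (1% parasitemia, 1.5% erythrocytes) were exposed to compound (0.1% DMSO final) for 24 h. [3H]hypoxanthine was then added for a further 24 h. Incorporation was counted by scintillation and expressed as percent parasite growth.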

Data set [4] has as its system HepG2. As to the kind of experiment: Ratio of etoposide IC50 to compound IC50 for human HepG2 cells assessed as reduction in cell viability after 48 hrs by MTT assay. The class given is functional.
The subject of another data set is HuCC-A1. The data set is described as §1. The class given is functional, cell-based. A digest of the protocol: as §2
The subject of a further data set is MOLT-3. The data set is described as §3. The class given is functional, cell-based. An outline of the steps:
as §4

Setting [5] is: Plasmodium falciparum, K1, read-out: IC50.

SMILES strings stand for the structures. The source made the active and inactive calls. No cut-off for these calls is given here.

Take `Cc1c2ccncc2c(C)c2c1[nH]c1ccccc12` [ELLIPTECINE]: the half-maximal inhibitory concentration (IC50) (as a rule, the concentration needed to halve the response being measured) in the data set on Vero was 1.94 µM.

With `COc1cccc(/C=C/C(=O)c2cccc(-n3cc(COc4cc(=O)oc5ccccc45)nn3)c2)c1OC`, the concentration for half-maximal inhibition (IC50) in [1] is 2.36 µM; with HepG2 [2], 4.26 µM; with A549 it was 18.1 µM; in data set [3], 0.53 µM; in the data set on Plasmodium falciparum (setting [5]) it was 4.73 µM; in the data set with Vero, 3.91 µM. The “Ratio IC50” value in the data set on HepG2 [4] amounted to 7.

Turning to `COc1ccc(/C=C/C(=O)c2ccc(-n3cc(COc4ccc5ccc(=O)oc5c4)nn3)cc2)c(OC)c1OC`, the outcome with HuCC-A1, in the data set with HepG2 [2] and in the data set on A549 was inactive. In addition, the half-maximal inhibitory concentration (IC50) in data set [3] was 22.5 µM; in the data set on Plasmodium falciparum, “Not Active”. In addition, in the data set on Vero, the Activity entry was “Non-toxic”.

On to `COc1cccc(/C=C/C(=O)c2ccc(-n3cc(COc4ccc5ccc(=O)oc5c4)nn3)cc2)c1OC`, for which the IC50 is 4.81 µM in data set [1], 8.18 µM in the data set with HepG2 [2], 7.95 µM in the data set on A549 and “Not Active” in the data set on Plasmodium falciparum. In the data set with MOLT-3, the result was inactive. Also, in the data set on Vero, the Activity result is “Non-toxic”.

Take `COc1cc(/C=C/C(=O)c2ccc(-n3cc(COc4ccc5ccc(=O)oc5c4)nn3)cc2)cc(OC)c1OC`: the result in the data set with HuCC-A1, in the data set with HepG2 [2] and in the data set on A549 was inactive. Also, the IC50 is 79.5 µM in data set [3] and “Not Active” in the data set with Plasmodium falciparum. For the same compound, the Activity entry in the data set on Vero is reported as “Non-toxic”.

Consider `COc1ccc(/C=C/C(=O)c2cccc(-n3cc(COc4ccc5ccc(=O)oc5c4)nn3)c2)c(OC)c1OC`, for which the result in the data set with HuCC-A1, in the data set with HepG2 [2] and in the data set on A549 was inactive. For the same compound, the IC50 in [3] came out at 3.89 µM; in the data set on Plasmodium falciparum (setting [5]) it was 13 µM. Also, the Activity result in the data set with Vero is given as “Non-toxic”.

Regarding `COc1cc([C@@H]2c3cc4c(cc3[C@@H](O[C@@H]3O[C@@H]5CO[C@@H](C)O[C@H]5[C@H](O)[C@H]3O)[C@H]3COC(=O)[C@H]23)OCO4)cc(OC)c1O` [ETOPOSIDE], in data set [3], the concentration for half-maximal inhibition (IC50) came to 0.051 µM.

Regarding `COc1ccc(/C=C/C(=O)c2cccc(-n3cc(COc4cc(=O)oc5ccccc45)nn3)c2)cc1OC`, the IC50 in data set [1] is 38.6 µM; in data set [3], 3.91 µM; in the data set with Plasmodium falciparum it was “Not Active”. Moreover, the result in the data set on HepG2 [2] and with A549 was inactive. Moreover, in the data set with Vero, the Activity result is “Non-toxic”.

As for `COc1ccc(/C=C/C(=O)c2cccc(-n3cc(COc4cc(=O)oc5ccccc45)nn3)c2)c(OC)c1OC`, the IC50 in data set [1] came out at 6.13 µM; in data set [3] it was 1.13 µM; in the data set on Plasmodium falciparum (setting [5]), 7.47 µM. For the same compound, the outcome with HepG2 [2] and in the data set with A549 was inactive. Further, the Activity entry in the data set with Vero is “Non-toxic”.

`COc1cccc(/C=C/C(=O)c2cccc(-n3cc(COc4ccc5ccc(=O)oc5c4)nn3)c2)c1OC`: the half-inhibitory concentration (IC50) in data set [1] amounted to 11.1 µM; with HepG2 [2] it was 15.7 µM; with A549, 31.4 µM; in data set [3], 5.16 µM; in the data set with Plasmodium falciparum (setting [5]) it was 6.63 µM; with Vero, 35 µM.

On to `COc1cc(/C=C/C(=O)c2ccc(-n3cc(COc4cc(=O)oc5ccccc45)nn3)cc2)cc(OC)c1OC`, for which the result in the data set with HuCC-A1, in the data set on HepG2 [2] and in the data set with A549 was inactive. Also, the IC50 in data set [3] was 6.58 µM; in the data set with Plasmodium falciparum, “Not Active”. Further, the Activity entry in the data set on Vero is reported as “Non-toxic”.

Regarding `C[C@H]1[C@@H](O)O[C@@H]2O[C@@]3(C)CC[C@H]4[C@H](C)CC[C@@H]1[C@@]24OO3` [ARTENIMOL], the IC50 in the data set on Plasmodium falciparum (setting [5]) was 0.0011 µM.

`COc1ccc(/C=C/C(=O)c2ccc(-n3cc(COc4cc(=O)oc5ccccc45)nn3)cc2)c(OC)c1OC`: the result with HuCC-A1 and with A549 was inactive. The values for the half-inhibitory concentration (IC50) (with HepG2 [2]; in [3]; with Plasmodium falciparum (setting [5])) were 22.9 µM, 12.3 µM and 1.6 µM, respectively. In the data set on Vero, the Activity entry was “Non-toxic”.

`COc1ccc(/C=C/C(=O)c2cccc(-n3cc(COc4ccc5ccc(=O)oc5c4)nn3)c2)cc1OC`: the IC50 was 33.4 µM in data set [1], 3.12 µM in data set [3] and “Not Active” in the data set on Plasmodium falciparum. Also, the result in the data set with HepG2 [2] and with A549 was inactive. Besides, the Activity entry with Vero is given as “Non-toxic”.

`COc1cccc2c1C(=O)c1c(O)c3c(c(O)c1C2=O)C[C@@](O)(C(=O)CO)C[C@@H]3O[C@H]1C[C@H](N)[C@H](O)[C@H](C)O1` [DOXORUBICIN]: in data set [1], the IC50 is 0.83 µM.

(Values after ChEMBL document CHEMBL3351873, “Synthesis, biological evaluation and molecular docking of novel chalcone-coumarin hybrids as anticancer and antimalarial agents” (Eur J Med Chem, 2014).)
